Source: PubChem BioAssay
Hits are enriched below; roughly 2.9% of the tested compounds scored in any of these assays.
C2C12 statin – suppressors of simvastatin-induced myotoxicity in C2C12 myotubes; ATP luminescence, 48 h; scaled: DMSO 0, geranylgeraniol control 100; rescue of ATP level, % at 7.49 µM; 330,000 tested, 0.78% active;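 active = mean ATP rescue above about 67%, or every replicate alone reaching that limit, limit read from the data, passing the limit was not always enough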;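 also: myotubes were challenged with 10 µM simvastatin during compound exposure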
PGC1a acetyl inh – lowers PGC1a acetylation signal in U2OS cells. AlphaScreen anti-acetyl-lysine; with virally co-expressed GCN5 acetyltransferase. inhibition, % at 15.6 µM. 350,000 tested, 0.17% active. AID 651687;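 active = every replicate shows inhibition of at least 40%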;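 also: 0% = neutral control wells and 100% = positive control wells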
DENV2 CPE – inhibitors of DENV2 cytopathic effect. 350,000 tested, 1.7% active. CPE inhibition, % at 9.99 µM. DENV2-infected cells, cytopathic effect rescue, plate reader; in the data active = CPE inhibition above about 20%, passing the limit was not always enough; tested in BHK-21 cells;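 also: 0% = median of neutral control wells and 100% = median of positive control wells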
S100A4 MyoIIA – S100A4-myosin IIA interaction inhibition. P26447. 360,000 tested, 0.14% active. S100A4/TAMRA-MyoIIA peptide fluorescence polarization. inhibition, % at 10.7 µM;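 active = mean inhibition of at least 70% across replicates, with every replicate also reaching that level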
Target sequence (P26447 whole entry, looked up): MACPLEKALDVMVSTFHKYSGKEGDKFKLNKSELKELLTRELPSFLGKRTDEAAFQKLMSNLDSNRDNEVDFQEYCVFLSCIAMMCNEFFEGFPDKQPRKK
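assay system = human S100A4 monomer with TAMRA-labelled myosin IIA peptide | also added = labelled myosin peptide probe, 5 nM | incubation = 5 min between mix addition and reading | control set = DMSO and TFP controls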
SIRT5 block – sirtuin-5 (human) deacylase inhibition; 330,000 tested, 1.1% active; Purified SirT5, succinyl-peptide AMC, trypsin-coupled fluorescence; inhibition, % at 15 µM; in the data active = inhibition above about 15%
An asterisk follows results filed as active; / = no result shown.

SMILES	C2C12 statin	PGC1a acetyl inh	DENV2 CPE	S100A4 MyoIIA	SIRT5 block
CCc1ccc(NC(=O)CN(c2cccc(C)c2)S(C)(=O)=O)cc1	99.9*	1.6	2.6	-4.6	10.3
CC(C)NC(=O)Nc1cccc2c1O[C@@H](CN(C)Cc1ccc(Oc3ccccc3)cc1)[C@@H](C)CN([C@H](C)CO)C2=O	30.8	-10.5	7.8	-0.2	-1.3
COc1ccc(-c2ccc3c(c2)[C@H]2[C@H](CCN2C(=O)c2cccc(F)c2)[C@H](CO)N3)cc1	-14.4	8.0	-16.6	21.0	2.9
COCC(=O)N[C@H]1C=C[C@@H](CC(=O)N2CCCCC2)O[C@@H]1CO	-13.0	/	-0.6	/	/
CN(Cc1ccccc1)S(=O)(=O)c1cccc(C(=O)O)c1	/	4.6	1.8	10.5	31.0*
O=C(Nc1ccn(CCCN2CCN(c3ncccn3)CC2)c(=O)n1)OCc1ccccc1	4.2	/	5.6	-5.0	-0.6
